Usually IC50 stands for the point on the concentration scale where inhibition reaches its midpoint.

Active and inactive are the calls of the source. No cut-off for these calls is given here.

The target of assay [1] is T1, DNA topoisomerase 2-alpha (Homo sapiens, UniProt P11388). As to the kind of experiment: Inhibition of human topoisomerase 2 p170alpha assessed as relaxation of lambda ZAPII plasmid Bluescript KS+ DNA at 100 uM by SDS electrophoresis. An outline of the steps:
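Compound at 100 µM in 0.5% Cremophor EL, 30 min at 37 °C. Stopped with 1% SDS, then proteinase K 50 µg/mL and chloroform-isoamyl alcohol extraction. Run on 1% TAE agarose with ethidium bromide 0.5 µg/mL post-stain. Etoposide 100 µM as control.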

The subject of assay [2] is Saccharomyces cerevisiae. As to the kind of experiment: DNA damaging activity against topoisomerase 2-deficient RS321N mutant yeast assessed as drug level required to produce 12 mm zone of inhibition by agar well diffusion assay. Format: functional. An outline of the steps: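 S. cerevisiae RS321N seeded on 1% nutrient agar. Samples in 1:1 DMSO-MeOH went into 7 mm wells. The read-out was the zone (mm) of no visible growth. Several concentrations were tested, and the dose giving a 12 mm zone (IC12) was calculated by regression.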
Background: Agar diffusion results depend on both activity and mobility in agar.

The subject of assay [3] is Saccharomyces cerevisiae. As to the kind of experiment: DNA damaging activity against topoisomerase 2-deficient rad52Y mutant yeast assessed as drug level required to produce 12 mm zone of inhibition by agar well diffusion assay. Format: functional. In short, it runs like this:
(§1)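 Saccharomyces cerevisiae strains (RS321N, rad52Y, RAD+) were seeded separately onto 1% nutrient agar. Samples at 200 µg/mL in 1:1 DMSO-MeOH went into 7 mm wells, and the clear growth-free zone was measured in mm. For actives, several concentrations were tested, and the dose giving a 12 mm zone (IC12) came from regression. Camptothecin and streptonigrin at 5 µg/mL served as controls.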

The subject of assay [4] is Saccharomyces cerevisiae. Kind of assay: DNA damaging activity against wild type DNA repairing RAD gene expressing yeast assessed as drug level required to produce 12 mm zone of inhibition by agar well diffusion assay. It is filed as functional. In short, it runs like this: as §1
Assay [5] deals with Saccharomyces cerevisiae. Kind of assay: DNA damaging activity against wild type DNA repairing RAD gene expressing yeast at 200 ug/mL by agar well diffusion assay. It is filed as functional, organism-based. An outline of the steps: (§2)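 Yeast strains (rad52Y; RAD+ wild type) were seeded separately on 1% nutrient agar plates. Samples at 200 µg/mL in 1:1 DMSO-MeOH were placed in wells cut by removing 7 mm plugs. Activity was the width (mm) of the zone around the well with no visible yeast growth. Camptothecin and streptonigrin at 5 µg/mL served as controls.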

Assay [6] relates to Saccharomyces cerevisiae. As to the kind of experiment: DNA damaging activity against topoisomerase 2-deficient rad52Y mutant yeast at 200 ug/mL by agar well diffusion assay. It is filed as functional, organism-based. In short, it runs like this: as §2
Another assay relates to NCI-H460. As to the kind of experiment: Cytotoxicity against human NCI-H460 cells after 48 hrs by MTT assay at up to 10 uM. Format: functional, cell-based. In short, it runs like this:
(§3)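 Cells kept in RPMI with 10% FBS at 37 °C, 5% CO2. Log-phase cells were treated in triplicate with 0-10 µM compound for 48 h at 37 °C in humidified 5% CO2. Viability was read by MTT absorbance on a plate reader.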
(In general: Formazan colour is commonly taken as a measure of viable cells.)

A further assay deals with Nucleic Acid. As to the kind of experiment: Displacement of methyl green dye from DNA by spectrophotometry. It is filed as nucleic-acid assay. In short, it runs like this: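 Daunomycin (50 µg/mL) was the positive control. Methyl green absorbance was read on a plate reader.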
Assay [7] has as its target T1, DNA topoisomerase 2-alpha. As to the kind of experiment: Inhibition of human topoisomerase 2 p170alpha assessed as movement supercoiled lambda ZAPII plasmid Bluescript KS+ DNA at 100 uM after 60 mins by electrophoretic mobility shift assay. An outline of the steps:
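Mobility shift with pBlueScript KS(+) and 6 units human topo II (p170) in ATP-free buffer. Buffer, running buffer and gel were all at pH 6.4. Compound at 100 µM, with etoposide 50 µM as control. No SDS/proteinase K stop; samples loaded directly onto a TAE gel containing 1.0 µg/mL ethidium bromide.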

The target in assay [8] is T1, DNA topoisomerase 2-alpha. Kind of assay: Inhibition of human topoisomerase 2 p170alpha assessed as relaxation of lambda ZAPII plasmid Bluescript KS+ DNA by SDS electrophoresis. An outline of the steps:
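Supercoiled pBlueScript KS(+) (about 200 ng) relaxed by 4 units human topo II (p170) in Tris-HCl pH 8.0 buffer with 120 mM KCl, 10 mM MgCl2, 0.5 mM ATP and DTT. Compound in 0.5% Cremophor EL, dilution series in triplicate, 30 min at 37 °C. SDS/proteinase K stop, then 1% TAE agarose gel with ethidium bromide staining. IC50 from the dilution series.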

A further assay deals with SF-268. Kind of assay: Cytotoxicity against human SF268 cells after 48 hrs by MTT assay at up to 10 uM. It is filed as functional, cell-based. An outline of the steps:
as §3

The next assay relates to MCF7. As to the kind of experiment: Cytotoxicity against human MCF7 cells after 48 hrs by MTT assay. Format: functional, cell-based. The conditions noted are these: MCF7, 48 h. An outline of the steps: as §3

T1 sequence (P11388 whole entry): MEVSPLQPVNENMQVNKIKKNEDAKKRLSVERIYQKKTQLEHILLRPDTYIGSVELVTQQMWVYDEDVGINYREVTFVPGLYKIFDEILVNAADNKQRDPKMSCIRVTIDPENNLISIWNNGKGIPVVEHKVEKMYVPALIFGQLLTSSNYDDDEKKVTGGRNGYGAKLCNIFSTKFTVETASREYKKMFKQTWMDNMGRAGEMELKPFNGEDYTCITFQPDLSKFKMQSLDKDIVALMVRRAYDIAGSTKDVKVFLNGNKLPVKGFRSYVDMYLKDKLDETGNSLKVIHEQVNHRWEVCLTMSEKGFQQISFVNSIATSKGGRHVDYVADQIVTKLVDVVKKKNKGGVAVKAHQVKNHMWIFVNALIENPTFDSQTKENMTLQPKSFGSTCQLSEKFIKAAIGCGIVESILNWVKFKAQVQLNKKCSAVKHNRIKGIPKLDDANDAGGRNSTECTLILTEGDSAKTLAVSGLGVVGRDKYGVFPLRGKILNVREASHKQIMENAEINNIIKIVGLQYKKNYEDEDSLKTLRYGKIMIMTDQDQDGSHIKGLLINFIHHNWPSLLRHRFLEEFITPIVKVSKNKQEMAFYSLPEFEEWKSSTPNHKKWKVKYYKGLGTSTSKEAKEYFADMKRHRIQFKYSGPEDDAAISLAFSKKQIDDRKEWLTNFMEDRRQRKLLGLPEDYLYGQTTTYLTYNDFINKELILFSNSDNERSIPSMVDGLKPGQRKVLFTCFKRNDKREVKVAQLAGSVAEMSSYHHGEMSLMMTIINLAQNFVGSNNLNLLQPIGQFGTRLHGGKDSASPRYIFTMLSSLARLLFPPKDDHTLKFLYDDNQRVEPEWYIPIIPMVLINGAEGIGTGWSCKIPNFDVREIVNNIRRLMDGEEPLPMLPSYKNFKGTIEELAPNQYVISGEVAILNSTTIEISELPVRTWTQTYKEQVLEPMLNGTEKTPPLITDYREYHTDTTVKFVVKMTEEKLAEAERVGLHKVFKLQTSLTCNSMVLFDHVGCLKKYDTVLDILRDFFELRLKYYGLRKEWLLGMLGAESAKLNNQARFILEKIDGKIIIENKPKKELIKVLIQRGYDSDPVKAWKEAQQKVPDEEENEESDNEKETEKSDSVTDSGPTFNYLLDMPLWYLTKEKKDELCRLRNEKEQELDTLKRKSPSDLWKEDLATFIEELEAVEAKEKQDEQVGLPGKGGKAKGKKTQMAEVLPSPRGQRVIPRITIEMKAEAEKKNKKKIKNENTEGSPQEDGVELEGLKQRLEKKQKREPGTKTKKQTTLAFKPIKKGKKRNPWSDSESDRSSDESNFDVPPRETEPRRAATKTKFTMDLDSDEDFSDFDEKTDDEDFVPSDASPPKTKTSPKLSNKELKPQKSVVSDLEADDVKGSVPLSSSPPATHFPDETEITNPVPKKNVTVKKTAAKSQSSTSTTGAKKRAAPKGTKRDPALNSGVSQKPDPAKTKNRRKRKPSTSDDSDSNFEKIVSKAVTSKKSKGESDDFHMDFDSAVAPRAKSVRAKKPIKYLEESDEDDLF

Turning to `COC(=O)[C@]1(C)CC[C@]2(C)CC[C@]3(C)C4=CC(=O)c5c(cc(O)c(O)c5C(=O)O)[C@]4(C)CC[C@@]3(C)[C@@H]2C1`, the outcome in [1] was inactive.

`CC[C@@]1(O)C(=O)OCc2c1cc1n(c2=O)Cc2cc3ccccc3nc2-1` [CAMPTOTHECIN]: the “IC12 (concentration giving a 12 mm inhibition zone)” value in the assay on Saccharomyces cerevisiae [2] is above 20 µg/mL. The Activity in the assay with Saccharomyces cerevisiae [3] was found to be 0.6 µg/mL; in the assay on Saccharomyces cerevisiae [4], 110 µg/mL.

`COC(=O)[C@]1(C)CC[C@]2(C)CC[C@]3(C)C4=CCc5c(cc(O)c(O)c5C)[C@]4(C)CC[C@@]3(C)[C@@H]2C1`: the result in assay [1] was inactive.

Turning to `CC1=C(O)C(=O)C=C2C1=CC=C1[C@@]2(C)CC[C@@]2(C)[C@@H]3C[C@@H](C)C(=O)C[C@]3(C)CC[C@]12C` [TINGENONE], the outcome in the assay on Saccharomyces cerevisiae [5] and in the assay with Saccharomyces cerevisiae [6] was inactive. Moreover, the “IC12 (concentration giving a 12 mm inhibition zone)” value with Saccharomyces cerevisiae [2] was determined as 325 µg/mL.

As to `C[C@@]1(C(=O)O)CC[C@]2(C)CC[C@]3(C)C4=CC(=O)c5c(cc(O)c(O)c5C(=O)O)[C@]4(C)CC[C@@]3(C)[C@@H]2C1` [DEMETHYLZEYLASTERONE], the outcome (in assay [1]; in the assay on Nucleic Acid; in [7]) was Active. In addition, the outcome in the assay with NCI-H460 and with SF-268 was inactive. The IC50 in assay [8] was found to be 17.6 µM; in the assay with MCF7, 12.5 µM.

With `CC1=C(O)C(=O)C=C2C1=CC=C1[C@@]2(C)CC[C@@]2(C)[C@@H]3C[C@](C)(O)C(=O)C[C@]3(C)CC[C@]12C` [20ALPHA-HYDROXYTINGENONE], the result in the assay on Saccharomyces cerevisiae [5] and with Saccharomyces cerevisiae [6] was inactive. Further, in the assay on Saccharomyces cerevisiae [2], the “IC12 (concentration giving a 12 mm inhibition zone)” value amounted to 185 µg/mL.

Consider `COC(=O)[C@]1(C)CC[C@]2(C)CC[C@]3(C)C4=CC(=O)c5c(cc(O)c(O)c5C=O)[C@]4(C)CC[C@@]3(C)[C@@H]2C1`, for which, in assay [1], the outcome was inactive.

For the molecule `CC1=C2C3=CC=C4C(=CC(=O)C(O)=C4C)[C@]3(C)CC[C@@]2(C)[C@@H]2C[C@@H](C)[C@@H](O)C(=O)C2C1` (stereo not given in full) [BALAENONOL], the outcome in the assay with Saccharomyces cerevisiae [5] and with Saccharomyces cerevisiae [6] was inactive. Also, the “IC12 (concentration giving a 12 mm inhibition zone)” value with Saccharomyces cerevisiae [2] worked out at 220 µg/mL.

As for `COC1=C(N)C(=O)c2nc(-c3nc(C(=O)O)c(C)c(-c4ccc(OC)c(OC)c4O)c3N)ccc2C1=O` [STREPTONIGRIN], the “IC12 (concentration giving a 12 mm inhibition zone)” value in the assay on Saccharomyces cerevisiae [2] is below 0.4 µg/mL. For the same molecule, the Activity with Saccharomyces cerevisiae [3] was 0.4 µg/mL.

Turning to `COc1cc([C@@H]2c3cc4c(cc3[C@@H](O[C@@H]3O[C@@H]5CO[C@@H](C)O[C@H]5[C@H](O)[C@H]3O)[C@H]3COC(=O)[C@H]23)OCO4)cc(OC)c1O`, the outcome in assay [1] was inactive.

The values above are taken from ChEMBL document CHEMBL1156357, “Catalytic inhibition of topoisomerase IIalpha by demethylzeylasterone, a 6-oxophenolic triterpenoid from Kokoona zeylanica” (J Nat Prod, 2001).
